# Test results published in ChEMBL document CHEMBL1140145, “Identification of non-nucleoside DNA synthesis inhibitors of vaccinia virus by high-throughput screening” (J Med Chem, 2008).
# Active and inactive are the calls of the source. The calls are words filed in the database; no cut-off is given here.
# Columns and labels:
# Vaccinia virus [1] = test: Inhibition of Vaccinia virus DNA synthesis in by rapid plate assay; assay type: functional, organism-based; settings: Orthopoxvirus vaccinia
# Vaccinia virus [2] = test: Antiviral activity against Vaccinia virus WR in BSC1 cells assessed as reduction in plaque formation after 20 hrs; assay type: functional, organism-based; settings: Orthopoxvirus vaccinia, BSC-1, 20 h
# [3] = Cytotoxicity against african green monkey BSC1 cells after 20 hrs WST-1 based assay; assay type: cell-based, BSC-1; settings: chlorocebus aethiops, read-out: TC50
# How it was run: (§1)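 Uninfected BS-C-1 cells in phenol red-free medium, seeded 5000 (20 h), 1000 (3-day) or 200 (5-day) cells/well, exposed next day to compound in two-fold serial dilutions (top 200 µM; 1% DMSO final) at 37°C. WST-1 added 30 min, A450 read. Triplicates; percent cytotoxicity vs DMSO fitted four-parameter sigmoidal for TC50.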
# Vaccinia virus [4] = test: Antiviral activity against Vaccinia virus WR in BSC1 cells assessed as protection from virus-induced lysis of cell monolayer after 20 hrs; assay type: functional, organism-based; settings: Orthopoxvirus vaccinia, BSC-1, 20 h
# Vaccinia virus [5] = test: Antiviral activity against Vaccinia virus WR in BSC1 cells assessed as retention of antiviral potency by measuring exogenous double stranded DNA trapping; assay type: functional, organism-based; settings: Orthopoxvirus vaccinia, BSC-1
# Vaccinia virus [6] = test: Antiviral activity against Vaccinia virus WR in BSC1 cells assessed as reduction in plaque formation up to 200 uM after 20 hrs; assay type: functional, organism-based; settings: Orthopoxvirus vaccinia, BSC-1
# Vaccinia virus [7] = test: Antiviral activity against Vaccinia virus WR in BSC1 cells assessed as protection from virus-induced lysis of cell monolayer up to 200 uM after 20 hrs; assay type: functional, organism-based; settings: Orthopoxvirus vaccinia, BSC-1
# [8] = Cytotoxicity against african green monkey BSC1 cells up to 200 uM after 20 to 120 hrs WST-1 based assay; assay type: cell-based; settings: chlorocebus aethiops, bsc-1; how it was run: as §1
Compound,IC50 (Vaccinia virus [1]),EC50 (Vaccinia virus [2]),CC50 at 20 h [3],EC50 (Vaccinia virus [4]),Activity (Vaccinia virus [5]),Activity (Vaccinia virus [6]),Activity (Vaccinia virus [7]),Activity [8]
CN(C)CC(O)Cn1c2ccc(Cl)cc2c2cc(Cl)ccc21 (centres undefined),12 µM,10 µM,17 µM,–,–,–,–,–
COc1ccc2c(C)nc(N/C(N)=N/C(C)=O)nc2c1,16 µM,40 µM,90 µM,–,–,–,–,–
N#CC1=C(SCc2ccccc2)SC(c2ccccc2O)NC1=O (centres undefined),250 µM,150 µM,> 200 µM,–,–,–,–,–
CN1CCc2c(-c3cccs3)nc(OCc3ccccc3Br)c(C#N)c2C1,112 µM,40 µM,82 µM,–,–,–,–,–
CCN1CCN(CCCNC(=O)c2ccc3c(c2)NC(=O)/C(=C\C(=O)c2ccc(OC)cc2)N3)CC1,36 µM,–,> 200 µM,–,–,–,–,–
O=C(O)C1Nc2ccccc2C2C=CCC12 (centres undefined),> 400 µM,–,> 200 µM,–,–,–,–,–
CN(C)CCCNc1c2c(nc3ccccc13)CCC2,32 µM,50 µM,172 µM,–,–,–,–,–
Cc1cc(OCC(=O)NC(Cc2c[nH]c3ccccc23)C(=O)O)cc(C)c1Cl (centres undefined),73 µM,200 µM,> 200 µM,–,–,–,–,–
CN(C)Cc1ccc2ccc3cccc4ccc1c2c34,–,10 µM,20 µM,25 µM,inactive,–,–,–
S=c1nc(-c2ccco2)c2c(=S)[nH]c(=S)[nH]c2[nH]1,142 µM,–,> 200 µM,–,–,–,–,–
CC[n+]1cc(/C=C2\SC=CN2C)c(C)c2cc(OC)c3ccccc3c21,3.5 µM,–,–,–,–,inactive,inactive,Toxic
c1ccc2nc3c(nc2c1)c1ccccc1n3CCN1CCOCC1,28 µM,30 µM,72 µM,–,–,–,–,–
CC(C)Nc1ccc(Nc2ccnc3cc4ccccc4cc23)cc1,4.1 µM,–,–,–,–,inactive,inactive,Toxic
O=C1/C(=C/c2ccc(Br)o2)CC/C1=C\c1ccc(Br)o1,95 µM,–,> 200 µM,–,–,–,–,–
COc1ccc2nc(NC(=N)N)nc(C)c2c1,7.4 µM,–,–,–,–,inactive,inactive,Toxic
Cc1ccc2nc(Cl)c3cc(C(=O)N(CCN(C)C)Cc4ccco4)sc3c2c1,10 µM,–,–,–,–,inactive,inactive,Toxic

Compound,IC50 (Vaccinia virus [1]),EC50 (Vaccinia virus [2]),CC50 at 20 h [3],EC50 (Vaccinia virus [4]),Activity (Vaccinia virus [5]),Activity (Vaccinia virus [6]),Activity (Vaccinia virus [7]),Activity [8]
COC(=O)C(C(=O)OC)C(Nc1ccccc1)c1ccccc1 (centres undefined),638 µM,–,> 200 µM,–,–,–,–,–
CN(C)CCNC(=O)c1cc2c(s1)-c1ccc(Cl)cc1SC2,37 µM,5 µM,3.9 µM,–,–,–,–,–
CC1=NN(c2ccccc2)C(=O)/C1=C\c1cn(CC(O)CN2CCCCC2)c2ccccc12 (centres undefined),24 µM,25 µM,79 µM,–,–,–,–,–
Cc1cc(NCCN2CCCCC2)c2ccc3ccccc3c2n1,6 µM,–,–,–,–,inactive,inactive,Toxic
Oc1ccc(C2(c3ccc(O)cc3)CCCC2)cc1,71 µM,75 µM,35 µM,–,–,–,–,–
CCS(=O)(=O)N1CCN=C1SCc1ccc(Cl)cc1Cl,188 µM,25 µM,166 µM,90 µM,Active,–,–,–
COC(=O)c1c(NC(=O)c2ccc(OC)cc2)sc2c1CCN(C(C)C)C2,–,25 µM,87 µM,40 µM,inactive,–,–,–
Nc1[nH]c(=S)sc1C(=O)Nc1nccs1,41 µM,–,> 200 µM,–,–,–,–,–
CCOC(=O)c1cnc2c(C)c(C)ccc2c1NCCCN(C)C,5 µM,–,–,–,–,inactive,inactive,Toxic
CN(C)CC/N=c1\cc(-c2ccccc2)oc2ccc(Cl)cc12,6.7 µM,–,–,–,–,inactive,inactive,Toxic
OC(CN1CCNCC1)Cn1c2ccc(Br)cc2c2cc(Br)ccc21 (centres undefined),6.3 µM,–,–,–,–,inactive,inactive,Toxic
Cc1cc2c(cc3c(=O)n(CC(=O)NCCN4CCOCC4)ncn32)s1,–,25 µM,100 µM,23 µM,inactive,–,–,–
Cc1ccc2oc(=O)c3cc(C(=O)NCCN4CCCCC4C)sc3c2c1 (centres undefined),25 µM,50 µM,147 µM,–,–,–,–,–
CN(C)CCOC(=O)c1ccc2[nH]c3c(c2c1)CSCC3 [TIPINDOLE],115 µM,100 µM,> 200 µM,–,–,–,–,–
CN(C)c1ccc(-c2cccc(-c3ccc(N(C)C)cc3)[o+]2)cc1,3 µM,–,–,–,–,inactive,inactive,Toxic
CN(C)CCN(C(=O)c1ccco1)c1nc2cc3c(cc2s1)OCO3,29 µM,100 µM,> 200 µM,–,–,–,–,–
